Consider 16 compounds from PubChem BioAssay.

Assay [1] in a line: OD615 S. cerevisiae growth inhibition, permissive medium, pilot counter-assay, permissive growth control for S. cerevisiae lifespan shortening project (AID 705;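 active = growth inhibition above 25% in both replicates, a cutoff set 3 SD above the mean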). The conditions noted are these: OD615, 24 h, at 10 µM, hits give high values. An outline of the steps: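 Material: engineered DeaD yeast; compound dosing: one dose 10 µM, DMSO 0.25% final; measure: yeast growth inhibition indicated by reduced 24 h OD615; detection: OD615 turbidity read; incubation: cells pre-grown 4 h, then 24 h compound exposure, 30 °C humidified; medium: permissive synthetic complete medium with raffinose and galactose carbon sources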

The nature of assay [2]: Restrictive medium S. cerevisiae growth inhibition, OD615, pilot screen of yeast lifespan reduction project, restrictive growth control (AID 706;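 active = growth inhibition above a set limit, 3 SD over mean compound inhibition, in both replicates, cut at about 43% in these data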;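 also: modified DeaD lifespan yeast strain shifted to restrictive glucose medium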). The note with it: OD615, 48 h, at 10 µM, hits give high values. An outline of the steps: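 material = engineered S. cerevisiae DeaD strain | medium = glucose-based CSMM-D restrictive medium | times = 4 h pre-incubation, 48 h exposure at 30 °C | technique = OD615 absorbance reading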

Assay [3] can be described thus: viability gain of MRP-1-high H69AR cells under doxorubicin, pilot screen, MRP-1 activator project, CellTiter-Glo, duplicate (AID 807;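 active = viability increase at or above a cutoff of the median across tested compounds plus 3 SD, cut at about 8.5% in these data, passing the limit was not always enough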;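 also: compound pretreatment 18-22 h then 72 h combined with doxorubicin; 0% = doxorubicin alone and 100% = vehicle without doxorubicin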). The note with it: H69AR viability with doxorubicin, CellTiter-Glo luminescence; at 10 µM; hits give high values. For orientation: ATP-based viability assays read luminescence as a measure of living cells.
Assay [4] is described as follows: growth suppression of beta-catenin knockout HCT116, pilot screen, human colon tumor cells (AID 823;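 active = cell viability at or below a set limit in both duplicate runs, the limit being the all-compound median minus 4 SD, cut at about 23% in these data, passing the limit was not always enough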;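 also: 0% = wells killed by 20 µM Hyamine and 100% = untreated DMSO cell wells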). The note with it: CellTiter-Glo, 60 h, at 10 µM, hits give low values.
Assay [5] can be described thus: growth suppression of PTEN-deleted HCT116, pilot screen, cell-based, HCT116 clonal line, CellTiter-Glo (AID 824;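 active = viability at or below 27.92% in each of two runs, the all-compound median minus 4 SD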;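 also: 0% = 20 µM Hyamine control and 100% = vehicle cell control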). The conditions noted are these: 60 h, at 10 µM, hits give low values.
Assay [6] can be described thus: inhibitors of the yeast RAM network, pilot screen, dse1pr::URA3 reporter, 5-FOA selection (AID 869).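 Also: 0% = DMSO wells with no growth and 100% = 10 µM 1-NA-PP1 with full growth; RAM network block rescues cells from 5-FOA so hits raise OD615 growth.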 The conditions noted are these: S. cerevisiae dse1pr::URA3 5-FOA growth, OD615, 2 d; at 10 µM; hits give high values; strain carries analog-sensitive mutant Cbk1 kinase.
The nature of assay [7]: RAM signaling pathway blockade in yeast – S. cerevisiae, Pdr1DBD-CYC8 efflux-inhibited sensitized strain, primary screen (AID 1298;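 active = RAM network inhibition above 8.4% in each of two replicates, 3 SD over the compound average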;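 also: 0% = DMSO untreated cells without growth and 100% = 10 µM 1-NA-PP1 full growth; higher means more yeast growth rescued from 5-FOA killing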). The conditions noted are these: S. cerevisiae cbk1-as DSE1-URA3 strain, 5-FOA growth OD615, 2 d; at 50 µM; hits give high values.

SMILES strings stand for the structures. Unmarked numbers belong to inactive results. Records with an inconclusive call do not appear. Calls of active or inactive are those of the source.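 The calls were made as follows, unless noted: active = inhibition over a set limit, the all-compound mean plus 3 SD, in both replicate runs; inconclusive = over that limit in just one replicate run; inactive = at or under that limit in both runs.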

A word on the viability: it is a read-out of living cells in per cent, often relative to untreated cells. For orientation: inhibition means the percentage by which the read-out fell short of the control. `CCOC(=O)c1c(C2CCN(C(=O)OCC)CC2)nc2ccccn12`: the results for the growth inhibition in assay [1] and in assay [2] were -9.71% and -12.6%, respectively. Further, the viability increase in assay [3] was -1.79%. Besides, the viability is 95.4% in assay [4] and 88.7% in assay [5]. For the same compound, in assay [6], the inhibition was 2.99%. Besides, the RAM network inhibition in assay [7] was 2.43%.
As for `O=C(C1CCN(c2ncnc3c2sc2cccc(F)c23)CC1)N1CCOCC1`, the growth inhibition in assay [1] was 0.06%; in assay [2], 2.17%. For the same compound, the viability increase in assay [3] was -6.73%. The figures for the viability in assay [4] and in assay [5] were 77.2% and 76.8%, respectively. Besides, in assay [6], the inhibition is 3.08%. Besides, in assay [7], the RAM network inhibition was 1.81%.
`CCCn1c(CNc2ccc(Br)cc2)nc2ccccc21`: the growth inhibition was -11.7% in assay [1] and -9.32% in assay [2]. In assay [3], the viability increase is -3.5%. In addition, the viability is 88.2% in assay [4] and 82.7% in assay [5]. The inhibition in assay [6] is 1.47%. In addition, the RAM network inhibition in assay [7] was 1.62%.
Consider `CCN(CC)S(=O)(=O)c1cccc(-c2nnc(SCc3nnc(-c4cccs4)o3)n2N)c1`, for which the growth inhibition in assay [1] was 5.53%; in assay [2], 46.4% (active). For the same compound, the viability increase in assay [3] was 0.28%. The viability in assay [4] was 86.5%; in assay [5] it was 92.5%. In assay [6], the inhibition is 1.85%. Besides, in assay [7], the RAM network inhibition is 3.12%.
`NC(=O)C1CCN(C(=O)c2cc3ccccn3n2)CC1`: the growth inhibition in assay [1] is 0.24%; in assay [2] it was -0.18%. Also, in assay [3], the viability increase was -0.34%. For the same compound, the viability in assay [4] was 103%; in assay [5], 98.2%. Also, the inhibition in assay [6] is 0.505%. Further, the RAM network inhibition in assay [7] is 1.35%.
For the compound `COCCn1c(SCC(=O)Nc2cc(Cl)ccc2OC)nc2c(c1=O)SC(C)C2` (configuration not stated), the growth inhibition was 1.23% in assay [1] and 0.95% in assay [2]. Further, the viability increase in assay [3] was -6.28%. Also, the viability is 83.3% in assay [4] and 78% in assay [5]. The inhibition in assay [6] is 2.55%. In addition, in assay [7], the RAM network inhibition is -0.36%.
Regarding `COCC(=O)NCc1nc2ccccc2n1Cc1ccccc1F`, the growth inhibition in assay [1] was -7.99%; in assay [2], -15.2%. Moreover, in assay [3], the viability increase was -1.11%. Moreover, the viability in assay [4] was 98.2%; in assay [5] it was 99.2%. The inhibition in assay [6] is 1.59%. Further, the RAM network inhibition in assay [7] was 0.88%.
Consider `COc1ccc(-c2nc(-c3ccc(NC(=O)c4ccncc4)cc3)no2)cc1OC`, for which the growth inhibition in assay [1] is -3.46%; in assay [2] it was 9.41%. Besides, the viability increase in assay [3] is 0.06%. The viability was 42.6% in assay [4] and 50.8% in assay [5]. For the same compound, the inhibition in assay [6] was 2.85%. Besides, the RAM network inhibition in assay [7] is 2.92%.
Consider `O=C(NCc1ccco1)C1CCCN(S(=O)(=O)c2cccc3cccnc23)C1` (configuration not stated), for which the growth inhibition in assay [1] is -10.6%; in assay [2], -8.38%. Further, the viability increase in assay [3] is -4.15%. The viability in assay [4] is 96.4%; in assay [5], 94.4%. The inhibition in assay [6] was 0.595%. Further, the RAM network inhibition in assay [7] was 0.89%.
Regarding `NC(=O)CSc1nnc(-c2ccncc2)n1-c1ccc(Cl)cc1`, the growth inhibition is -5.39% in assay [1] and 0.11% in assay [2]. Further, the viability increase in assay [3] was -1.78%. The viability in assay [4] is 97.7%; in assay [5], 94.1%. For the same compound, the inhibition in assay [6] was 0.785%. In assay [7], the RAM network inhibition was 1.57%.
Consider `O=C1c2ccccc2C(=O)N1CCCCN(C(=O)c1ccco1)c1ccc(Cl)cc1`, for which the growth inhibition in assay [1] was -1.78%; in assay [2], -17.5%. Moreover, the viability increase in assay [3] is -2.82%. Besides, the viability was 102% in assay [4] and 91.1% in assay [5]. Also, in assay [6], the inhibition was 2.79%. In assay [7], the RAM network inhibition is 5.33%.
On to `O=C(c1cccc(C(=O)N2CCc3ccccc32)n1)N1CCc2ccccc21`, for which the results for the growth inhibition in assay [1] and in assay [2] were -9.26% and -3.99%, respectively. Moreover, the viability increase in assay [3] was -5.2%. The viability in assay [4] is 83.3%; in assay [5], 84.4%. Moreover, in assay [6], the inhibition is 0.515%. The RAM network inhibition in assay [7] was 6.13%.
With `COc1ccc2cc(CCNC(=O)c3c(-c4ccccc4Cl)noc3C)c(=O)[nH]c2c1`, the results for the growth inhibition in assay [1] and in assay [2] were -14.1% and -21.1%, respectively. In addition, in assay [3], the viability increase is -3.23%. Moreover, the viability in assay [4] was 103%; in assay [5], 92.7%. Also, in assay [6], the inhibition is 1.02%. Besides, in assay [7], the RAM network inhibition was 4.72%.
`COc1cc(/C=N/n2cnnc2)ccc1OCCOc1ccccc1`: the values for the growth inhibition in assay [1] and in assay [2] were 0.295% and 1.02%, respectively. Besides, the viability increase in assay [3] was -3.68%. The results for the viability in assay [4] and in assay [5] were 104% and 91.8%, respectively. Further, the inhibition in assay [6] is 3.07%. Also, the RAM network inhibition in assay [7] was 5.62%.
For the compound `Cc1cc(=O)oc2c(N)c(O)ccc12`, the growth inhibition is -4.57% in assay [1] and -11.6% in assay [2]. The viability increase in assay [3] was -4.95%. In addition, the viability in assay [4] is 101%; in assay [5] it was 98.5%. Also, the inhibition in assay [6] was 0.53%. The RAM network inhibition in assay [7] is 1.88%.
For the compound `COCCNC(=O)CN1C(=O)CC(C)(C)S(=O)(=O)c2ccccc21`, the growth inhibition in assay [1] is -2.02%; in assay [2], -10.2%. The viability increase in assay [3] was 1.42%. The viability was 109% in assay [4] and 101% in assay [5]. The inhibition in assay [6] was 0.31%. In assay [7], the RAM network inhibition is -0.36%.
